According to ChEMBL document CHEMBL2203206, “Hesperetin: an inhibitor of the transforming growth factor-β (TGF-β) signaling pathway” (Eur J Med Chem, 2012):
Activity calls are given as the source filed them. No cut-off for these calls is given here.

What was measured:
[1] = target: TGF-beta receptor type-2 (Homo sapiens) (UniProt P37173); assay: Displacement of biotinylated TGF-beta1 from human TGF-beta type 2 receptor at 100 uM after 1 hr by avidin-FITC-based flow cytometry
Procedure, shortened: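 HeLa cells were incubated 1 h with 0.1% DMSO or 100 μM compound in the presence of biotinylated TGF-β1. Bound ligand was detected with avidin-FITC and fluorescence intensity read by flow cytometry.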

[2] = test system: HeLa; assay: Antagonist activity at human TGF-beta receptor in HeLa cells assessed as suppression of nuclear translocation of Smad3 at 100 uM after 1 hr by immunofluorescence imaging; format: functional, cell-based
Procedure, shortened: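 HeLa cells were grown 24 h, then serum-starved 24 h and treated 1 h with 0.1% DMSO or 100 μM compound, ± TGF-β1. Cells were fixed in 4% paraformaldehyde, permeabilized with 0.1% Triton X-100 and blocked with 1% BSA/PBST. Staining used anti-Smad3 (1:200, overnight) and Alexa 488 secondary (1:500), imaged by confocal microscopy.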

[3] = test system: HeLa; assay: Cytotoxicity against human HeLa cells at 1 to 200 uM after 24 hrs by MTS proliferation assay; format: cell-based
Procedure, shortened: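 HeLa cells were seeded at 1 × 10^4 per well in complete medium for 24 h. They were then exposed to vehicle (0.1% DMSO) or 0–200 μM compound for 24 h. Proliferation was read with a CellTiter 96 Aqueous non-radioactive (MTS-type) assay.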

[4] = test system: HeLa; assay: Antimigratory activity against human HeLa cells assessed as inhibition of TGF-beta1-induced cell invasion across collagen matrix at 100 uM after 24 hr by collagen-based cell Invasion assay
[5] = test system: HeLa; assay: Antagonist activity at human TGF-beta receptor in HeLa cells assessed as reduction in TGF-beta1-induced Smad3 phosphorylation at 100 uM after 1 hr by Western blot analysis; format: functional, cell-based
Procedure, shortened: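 Starved HeLa cells given 0.1% DMSO vehicle or 100 μM compound for 1 h, with or without TGF-β1. Lysates in Laemmli buffer were denatured 10 min at 95°C and run on 7.5% SDS gels, then transferred to PVDF. Blots were probed with p-Smad3 and Smad3 antibodies (1:1000) and detected by ECL.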

[6] = test system: HeLa; assay: Antimigratory activity against human HeLa cells assessed as inhibition of TGF-beta1-induced cell migration at 100 uM after 24 hrs by scratch motility assay; format: functional, cell-based
Procedure, shortened: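 Confluent HeLa monolayers (1 × 10^6 cells/well), starved 24 h, were scratched with a pipette tip and washed. They then received 0.1% DMSO or 100 μM compound ± TGF-β1 for 24 h. Cells in five random fields of the scratch were counted and averaged per field.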

[7] = target: TGF-beta receptor type-2 (Homo sapiens) (UniProt P37173); assay: Inhibition of TGF-beta1 induced TGF-beta type 2 receptor dimerization in human HeLa cells at 100 uM after 1 hr by single-molecule fluorescence microscopy; format: cell-based
Procedure, shortened: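 HeLa cells were transfected for 4 h with TβRII-GFP plasmid (0.2 μg/mL) to give low expression. They were given 0.1% DMSO or 100 μM compound for 1 h, then 15 min with 10 ng/mL TGF-β1 where stimulated. Live-cell TIRF imaging used 488-nm excitation at 10 Hz for 200 frames. Spot intensities were fitted with Gaussians to give monomer/dimer fractions; purified GFP served as monomer reference.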

[8] = test system: HeLa; assay: Antagonist activity at human TGF-beta receptor in HeLa cells assessed as reduction in TGF-beta1-induced p21 expression at 100 uM after 24 hrs by Western blot analysis; format: functional, cell-based
Procedure, shortened: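 Starved HeLa cells exposed to vehicle (0.1% DMSO) or 100 μM compound for 24 h, with or without TGF-β1. Lysates were denatured at 95°C and separated on 7.5% SDS gels. PVDF blots were probed with anti-p21 (1:1000) and read by enhanced chemiluminescence.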

[9] = target: TGF-beta receptor type-2 (Homo sapiens) (UniProt P37173); assay: Inhibition of TGF-beta1 induced TGF-beta type 2 receptor dimerization in human HeLa cells assessed as receptor dimers by bleaching-step counting assay (reference value: 39.9 +/- 2.5%); format: cell-based; design: scale not given: the % may be the effect or the level left

Chain of TGF-beta receptor type-2 (Homo sapiens) (P37173 whole entry): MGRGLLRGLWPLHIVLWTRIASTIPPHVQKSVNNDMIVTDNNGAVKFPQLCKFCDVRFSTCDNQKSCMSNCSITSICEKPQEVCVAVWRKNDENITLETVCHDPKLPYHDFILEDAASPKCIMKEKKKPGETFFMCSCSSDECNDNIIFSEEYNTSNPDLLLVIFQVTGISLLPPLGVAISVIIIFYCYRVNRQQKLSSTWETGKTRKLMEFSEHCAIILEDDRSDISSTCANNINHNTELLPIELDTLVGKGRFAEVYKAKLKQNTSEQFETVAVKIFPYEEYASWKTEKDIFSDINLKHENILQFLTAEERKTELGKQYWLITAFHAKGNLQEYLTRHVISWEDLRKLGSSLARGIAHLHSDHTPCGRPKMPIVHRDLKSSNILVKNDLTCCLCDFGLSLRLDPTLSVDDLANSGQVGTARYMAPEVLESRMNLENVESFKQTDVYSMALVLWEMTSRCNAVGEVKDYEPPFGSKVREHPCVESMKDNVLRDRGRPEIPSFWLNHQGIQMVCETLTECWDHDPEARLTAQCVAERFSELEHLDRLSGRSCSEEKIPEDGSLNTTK

For `COc1ccc([C@@H]2CC(=O)c3c(O)cc(O)cc3O2)cc1O` [HESPERETIN], the Activity [1] was “Active”, the inhibition [2] was “Active” and the Activity [3] was “Non-toxic”. For the same compound, the inhibition [4] was “Active”, the inhibition [5] was “Active” and the inhibition [6] was “Active”. For the same compound, the inhibition [7] was 19.9%, the inhibition [8] was “Active” and the Activity [9] was 19.5%.
